Assay results reported in ChEMBL document CHEMBL1157370, “Efficacy of a novel rifamycin derivative, ABI-0043, against Staphylococcus aureus in an experimental model of foreign-body infection” (Antimicrob Agents Chemother, 2007).
In brackets after ≈: the same amount, converted by molar mass.

Key:
[1] = Ratio of peak drug level in albino guinea pig cage fluid at 12.5 mg/kg, ip to MIC for Staphylococcus aureus ATCC 29213; format: functional; conditions: route intraperitoneal
Procedure, shortened: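 The peak cage-fluid concentration after a single ip dose was divided by the MIC. MIC was determined by macrotube dilution in cation-adjusted Mueller-Hinton broth with an inoculum of 5 × 10^5 CFU/ml, read visually as the lowest concentration with no growth. Tests were run in triplicate and the median reported.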

[2] = Cmax in albino guinea pig cage fluid at 12.5 mg/kg, ip administered as single dose; format: ADME, organism-based, Cavia porcellus, Interstitial fluid; parameters: dose 12.5 mg/kg, route intraperitoneal
Procedure, shortened: (§1)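 Noninfected guinea pigs with subcutaneous tissue cages received ip dosing, either a single dose or every 12 h for 4 days (multiple-dose values taken on day 4). Cage fluid was aspirated over 12 h, mixed with EDTA, centrifuged and stored at −20°C. Drug levels were measured by agar diffusion bioassay. Cmin was taken 12 h after dosing. Values are means ± SD from 12 aspirates.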

[3] = Cmax in albino guinea pig cage fluid at 3 mg/kg, ip administered as single dose; format: ADME, organism-based, Cavia porcellus, Interstitial fluid; parameters: dose 3 mg/kg, route intraperitoneal
Procedure, shortened: (§2)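 Noninfected cage-bearing guinea pigs given one ip dose. Cage fluid aspirated over 12 h, mixed with EDTA and centrifuged. Levels measured in triplicate by agar diffusion bioassay with S. pneumoniae ATCC 49619 indicator (detection limit 0.0005 μg/ml). Cmin taken 12 h post-dose; means ± SD from 12 aspirates.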

[4] = Cmin in albino guinea pig cage fluid at 12.5 mg/kg, ip administered as single dose measured after 12 hrs; format: ADME, organism-based, Cavia porcellus; parameters: dose 12.5 mg/kg, route intraperitoneal; conditions: read-out: Cmin; procedure, shortened: as §1
[5] = Cmin in albino guinea pig cage fluid at 3 mg/kg, ip administered as single dose measured after 12 hrs; format: ADME, organism-based, Cavia porcellus; parameters: dose 3 mg/kg, route intraperitoneal; conditions: read-out: Cmin; procedure, shortened: as §2
Staphylococcus aureus [6] = test: Antibacterial activity against Staphylococcus aureus ATCC 29213 infected albino guinea pig tissue-cage infection model assessed as bacterial count at 12 mg/kg, ip administered every 12 hrs for 4 days measured during treatment period; format: functional; conditions: route intraperitoneal
Procedure, shortened: (§3)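 Male albino guinea pigs (640–800 g) carrying four subcutaneous Teflon tissue cages; cages inoculated with 2 × 10^4 CFU S. aureus. Drug given ip in saline (5 ml total) every 12 h for 4 days, starting 24 h post-infection. Cage-fluid log10 CFU/ml measured on day 1 (baseline), day 4 before last dose (during treatment), and day 9 (5 days after treatment). ≥12 cages (3 animals) per regimen; mean reported.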

Staphylococcus aureus [7] = test: Antibacterial activity against Staphylococcus aureus ATCC 29213 infected albino guinea pig tissue-cage infection model assessed as bacterial count at 12 mg/kg, ip administered every 12 hrs for 4 days measured after treatment period; format: functional; conditions: route intraperitoneal; procedure, shortened: as §3
Staphylococcus aureus [8] = test: Antibacterial activity against Staphylococcus aureus ATCC 29213 infected albino guinea pig tissue-cage infection model assessed as infection cure rate at 12.5 mg/kg, ip administered every 12 hrs for 4 days; format: functional; conditions: route intraperitoneal
Procedure, shortened: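 Guinea pig tissue-cage S. aureus infection (2 × 10^4 CFU per cage), treated ip every 12 h for 4 days, starting 24 h after inoculation. Cages were explanted 5 days after treatment ended, vortexed in 10 ml TSB and incubated at 37°C. After 24 h, 50 μl was plated on sheep blood agar. Cure rate is the fraction of cages with no growth; at least 12 cages per regimen.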

Staphylococcus aureus [9] = test: Antibacterial activity against Staphylococcus aureus ATCC 29213 infected albino guinea pig tissue-cage infection model assessed as infection cure rate at 3 mg/kg, ip administered every 12 hrs for 4 days; format: functional; conditions: route intraperitoneal
Procedure, shortened: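 Guinea pig subcutaneous Teflon tissue-cage model infected with 2 × 10^4 CFU S. aureus. Drug given ip every 12 h for 4 days from 24 h post-infection. Cages removed on day 9, vortexed in 10 ml TSB, incubated 24 h at 37°C and plated on sheep blood agar. Cure rate = fraction of cages with no growth; ≥12 cages per regimen.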

[10] = Cmax in albino guinea pig cage fluid at 12.5 mg/kg, ip administered every 12 hrs for 4 days; format: ADME, organism-based, Cavia porcellus, Interstitial fluid; parameters: dose 12.5 mg/kg, route intraperitoneal; procedure, shortened: as §1
Staphylococcus aureus [11] = test: Antibacterial activity against Staphylococcus aureus ATCC 29213 by macrotube dilution method; format: functional
Procedure, shortened: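 S. aureus from overnight culture, inoculum 5 × 10^5 CFU/ml, in cation-adjusted Mueller-Hinton broth; twofold? no—serial drug dilutions (tips changed each dilution) per CLSI macrotube method. MIC = lowest concentration with no visible growth. Run in triplicate, median reported.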

Staphylococcus aureus [12] = test: Antibacterial activity against Staphylococcus aureus ATCC 29213 assessed as logarithmic-growth-phase minimal bactericidal concentration after 24 hrs by macrotube dilution method; format: functional; conditions: ATCC 29213, 24 h
Procedure, shortened: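 MBClog: cation-adjusted Mueller-Hinton broth, macrotube dilution, inoculum 5 × 10^5 CFU/ml taken from overnight culture; lowest concentration cutting initial count by >99.9% (3 log10 CFU/ml) after 24 h incubation. Run in triplicate, median reported.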

Staphylococcus aureus [13] = test: Antibacterial activity against Staphylococcus aureus ATCC 29213 assessed as stationary-growth-phase minimal bactericidal concentration after 24 hrs by macrotube dilution method; format: functional; conditions: ATCC 29213, 24 h
Staphylococcus aureus [14] = test: Ratio of MBC for Staphylococcus aureus ATCC 29213 during stationary-growth phase to logarithmic-growth phase
[15] = Ratio of peak drug level in albino guinea pig cage fluid at 12.5 mg/kg, ip to MBC for Staphylococcus aureus ATCC 29213 during stationary-growth phase; conditions: route intraperitoneal
[16] = Cmin in albino guinea pig cage fluid at 5 mg/kg, ip administered as single dose measured after 12 hrs; format: ADME, organism-based, Cavia porcellus; parameters: dose 5 mg/kg, route intraperitoneal; conditions: read-out: Cmin
Procedure, shortened: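 Single ip dose to noninfected cage-bearing guinea pigs. Cage fluid EDTA-treated and centrifuged, then assayed with E. coli V6311/65 bioassay (detection limit 0.01 μg/ml). Trough measured 12 h after dosing; means ± SD from 12 aspirates.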

in vivo = conditions: guinea pig, cage fluid, ip, 5 mg/kg
Staphylococcus aureus [17] = test: Antibacterial activity against Staphylococcus aureus ATCC 29213 infected albino guinea pig tissue-cage infection model assessed as bacterial count at 12.5 mg/kg, ip administered every 12 hrs after 4 days; format: functional; conditions: route intraperitoneal
Procedure, shortened: (§4)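 Male albino guinea pigs (640 to 800 g) carried four subcutaneous perforated Teflon cages. After two weeks, sterility was confirmed and each cage was inoculated percutaneously with 2 × 10^4 CFU S. aureus in 200 μl. Treatment began 24 h later: ip every 12 h for 4 days (8 doses). Quantitative cage-fluid cultures were taken on day 1, before the last dose (day 4) and 5 days after treatment (day 9). At least 12 cages (3 animals) per regimen.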

Staphylococcus aureus [18] = test: Antibacterial activity against Staphylococcus aureus ATCC 29213 infected albino guinea pig tissue-cage infection model assessed as bacterial count at 12.5 mg/kg, ip administered every 12 hrs after 5 days; format: functional; conditions: route intraperitoneal; procedure, shortened: as §4

SMILES | Ratio [1] | Cmax [2] [µg/mL] | Cmax [3] [µg/mL] | concentration at 12 h [4] [µg/mL] | concentration at 12 h [5] [µg/mL] | log10CFU/ml (Staphylococcus aureus [6]) | log10CFU/ml (Staphylococcus aureus [7]) | Activity (Staphylococcus aureus [8]) [%] | Activity (Staphylococcus aureus [9]) [%] | Cmax [10] [µg/mL] | MIC (Staphylococcus aureus [11]) [mg/L] | MBC (Staphylococcus aureus [12]) [mg/L] | MBC (Staphylococcus aureus [13]) [mg/L] | Ratio (Staphylococcus aureus [14]) | Ratio [15] | concentration at 12 h [16] [µg/mL] | Cmax (in vivo) [µg/mL] | log10CFU/ml (Staphylococcus aureus [17]) | log10CFU/ml (Staphylococcus aureus [18])
CO[C@H]1/C=C/O[C@@]2(C)Oc3c(C)c(O)c4c(=O)c(c5oc6cc(N7CCN(C)CC7)cc(O)c6nc-5c4c3C2=O)NC(=O)/C(C)=C\C=C\[C@H](C)[C@H](O)[C@@H](C)[C@@H](O)[C@@H](C)[C@H](O)[C@@H]1C | 1130 | 1.13 | 0.11 | 0.14 | 0.04 | 3.24 | 1.57 | 58 | 8 | 0.82 | 0.001 (≈ 0.00117 µM) | 0.008 (≈ 0.00934 µM) | 0.25 (≈ 0.292 µM) | 31.3 | 4.52 | – | – | – | –
C[C@H]1COc2c(N3CCN(C)CC3)c(F)cc3c(=O)c(C(=O)O)cn1c23.C[C@H]1COc2c(N3CCN(C)CC3)c(F)cc3c(=O)c(C(=O)O)cn1c23.O [LEVOFLOXACIN] | – | – | – | – | – | – | – | – | – | – | 0.16 | 0.32 | 40 | 125 | – | 0.01 | 0.97 | – | –
CO[C@H]1/C=C/O[C@@]2(C)Oc3c(C)c(O)c4c(O)c(c(/C=N/N5CCN(C)CC5)c(O)c4c3C2=O)NC(=O)/C(C)=C\C=C\[C@H](C)[C@H](O)[C@@H](C)[C@@H](O)[C@@H](C)[C@H](OC(C)=O)[C@@H]1C [RIFAMPIN] | – | – | – | 0.14 | – | – | – | 46 | – | 0.61 | 0.016 (≈ 0.0194 µM) | 0.8 (≈ 0.972 µM) | 3.6 (≈ 4.37 µM) | – | – | – | – | 3.68 | 1.43
